Data reported in ChEMBL document CHEMBL2010740, “Synthesis and evaluation of 2-amido-3-carboxamide thiophene CB₂ receptor agonists for pain management” (Bioorg Med Chem Lett, 2012).

Columns and labels:
[1] = target: T1, Cannabinoid receptor 2 (Rattus norvegicus, UniProt Q9QZN9); assay: Displacement of [3H]CP-55940 from rat recombinant CB2 receptor expressed in HEK293 cells after 90 mins; type: cell-based
T1 sequence (Q9QZN9 whole entry): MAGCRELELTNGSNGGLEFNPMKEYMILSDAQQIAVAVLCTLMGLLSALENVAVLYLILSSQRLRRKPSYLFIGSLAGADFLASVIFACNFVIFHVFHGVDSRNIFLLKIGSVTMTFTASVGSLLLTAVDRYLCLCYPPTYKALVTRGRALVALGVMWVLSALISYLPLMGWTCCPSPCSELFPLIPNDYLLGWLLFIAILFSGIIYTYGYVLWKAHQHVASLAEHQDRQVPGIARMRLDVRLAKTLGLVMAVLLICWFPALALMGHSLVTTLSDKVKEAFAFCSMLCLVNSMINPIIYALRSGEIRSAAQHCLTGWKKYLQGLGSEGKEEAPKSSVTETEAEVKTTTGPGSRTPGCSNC
Method in brief: (§1)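 Competitive binding: [³H]CP-55,940 displaced from membranes of HEK 293 cells stably transfected with human or rat CB₂, or CHO cells stably transfected with human or rat CB₁. Reported as pKi. Determinations >2 (duplicate of duplicate).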

[2] = target: Cannabinoid receptor 1 (Homo sapiens, UniProt P21554); assay: Displacement of [3H]CP-55940 from human recombinant CB1 receptor expressed in CHO cells after 90 mins; type: cell-based; method in brief: as §1
Cannabinoid receptor 1, sequence (P21554 whole entry): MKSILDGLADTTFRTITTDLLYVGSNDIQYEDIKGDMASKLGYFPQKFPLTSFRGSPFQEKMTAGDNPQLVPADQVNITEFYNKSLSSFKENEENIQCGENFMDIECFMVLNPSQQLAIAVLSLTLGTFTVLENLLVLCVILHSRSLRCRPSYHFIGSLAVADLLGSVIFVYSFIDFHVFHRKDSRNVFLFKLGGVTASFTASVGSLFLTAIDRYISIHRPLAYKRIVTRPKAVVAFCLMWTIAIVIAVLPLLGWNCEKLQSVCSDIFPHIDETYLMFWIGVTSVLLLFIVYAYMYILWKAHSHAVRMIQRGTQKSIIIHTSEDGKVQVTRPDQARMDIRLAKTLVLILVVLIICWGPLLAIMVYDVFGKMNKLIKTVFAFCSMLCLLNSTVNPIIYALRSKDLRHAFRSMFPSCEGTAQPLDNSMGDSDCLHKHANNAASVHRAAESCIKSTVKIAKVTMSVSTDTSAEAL

[3] = target: T2, Cannabinoid receptor 2 (Homo sapiens, UniProt P34972); assay: Displacement of [3H]CP-55940 from human recombinant CB2 receptor expressed in HEK293 cells after 90 mins; type: cell-based; method in brief: as §1
T2 sequence (P34972 whole entry): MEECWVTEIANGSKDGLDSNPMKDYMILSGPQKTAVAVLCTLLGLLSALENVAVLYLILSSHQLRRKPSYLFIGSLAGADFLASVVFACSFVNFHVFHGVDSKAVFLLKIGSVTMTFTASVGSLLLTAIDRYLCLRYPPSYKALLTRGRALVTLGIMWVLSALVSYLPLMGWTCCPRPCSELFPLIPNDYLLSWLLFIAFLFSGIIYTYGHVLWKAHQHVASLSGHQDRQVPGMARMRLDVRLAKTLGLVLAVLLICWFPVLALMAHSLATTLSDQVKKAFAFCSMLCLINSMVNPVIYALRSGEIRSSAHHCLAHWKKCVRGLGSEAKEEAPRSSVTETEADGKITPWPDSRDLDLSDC

[4] = target: T2, Cannabinoid receptor 2; assay: Agonist activity at human recombinant CB2 receptor expressed in HEK293 cells co-expressing chimeric Gaq/o protein by FLIPR assay; type: functional, cell-based
Method in brief: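 FLIPR functional assay in HEK 293 cells stably co-expressing chimeric Gαq/o protein and the CB receptor. Net peak evoked response was compared with the peak response to CP-55,940.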

CCCNC(=O)c1c(NC(=O)C23CC4CC(CC2C4)C3)sc2c1CCN(C)C2
Ki [1]: 5.89 nM | Ki [2]: > 10000 nM | Ki [3]: 91.2 nM | IC50 [4]: > 10000 nM
